The source made the active and inactive calls. The calls are words filed in the database; no cut-off is given here.
Experiments:
[1] = target: T1, Lysophosphatidylserine lipase ABHD12 (Mus musculus, UniProt Q99LR1); assay: Inhibition of JJH350 binding to ABHD12 in mouse brain membrane proteome incubated for 20 mins by CuAAC fluorescence dependent gel-based competitive ABPP assay; assay type: cell membranes
T1 sequence (Q99LR1 whole entry): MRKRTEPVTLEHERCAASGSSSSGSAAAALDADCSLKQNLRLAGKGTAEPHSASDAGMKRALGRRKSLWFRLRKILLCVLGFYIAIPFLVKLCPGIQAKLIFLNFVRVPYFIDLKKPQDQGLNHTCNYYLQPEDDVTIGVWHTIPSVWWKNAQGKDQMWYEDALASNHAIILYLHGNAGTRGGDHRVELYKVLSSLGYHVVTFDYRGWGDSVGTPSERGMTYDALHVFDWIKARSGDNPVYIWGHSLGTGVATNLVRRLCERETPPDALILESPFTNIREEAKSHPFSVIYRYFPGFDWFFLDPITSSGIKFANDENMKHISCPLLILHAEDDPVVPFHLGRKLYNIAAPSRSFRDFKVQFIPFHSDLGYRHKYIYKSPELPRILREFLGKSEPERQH
How it was run: (§1)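 Brain membrane fraction (1 mg/mL; DPBS homogenate, 16,000 x g pellet) treated with inhibitor for 20 min at room temperature. JJH350 (2 μM) added for 45 min at 37 °C, then CuAAC with rhodamine-PEG3-azide, CuSO4, TBTA and TCEP for 1 h at room temperature. Run on 10% SDS-PAGE and read by in-gel fluorescence. ABHD12 band normalized to control-treated sample (100%); IC50 from log dose-response fit.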

[2] = target: T2, Lysophosphatidylserine lipase ABHD12 (Homo sapiens) (UniProt Q8N2K0); assay: Inhibition of ABHD12 (unknown origin) expressed in HEK293T cell membranes at 10 uM using 17:1 lyso-PS as substrate preincubated for 20 mins followed by substrate addition measured after 30 mins by LC-MS analysis
T2 sequence (whole entry): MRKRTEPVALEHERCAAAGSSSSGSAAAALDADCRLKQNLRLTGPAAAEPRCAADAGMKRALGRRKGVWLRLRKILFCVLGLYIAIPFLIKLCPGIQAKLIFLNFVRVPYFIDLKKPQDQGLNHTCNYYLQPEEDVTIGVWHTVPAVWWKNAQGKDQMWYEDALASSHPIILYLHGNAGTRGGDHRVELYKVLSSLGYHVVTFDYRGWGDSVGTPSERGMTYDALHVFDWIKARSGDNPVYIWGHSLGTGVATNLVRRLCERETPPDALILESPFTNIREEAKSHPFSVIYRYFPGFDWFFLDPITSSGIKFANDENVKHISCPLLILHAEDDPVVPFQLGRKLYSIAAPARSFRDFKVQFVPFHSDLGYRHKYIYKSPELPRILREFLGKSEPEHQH
How it was run: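 Membranes from HEK293T overexpressing ABHD12 (0.25 mg/mL) in DPBS preincubated with compound for 20 min at room temperature. 17:1 lyso-PS added (100 μM final) and incubated 30 min at 37 °C. Quenched with 2:1 CHCl3/MeOH containing 1 nmol 15:0 FFA internal standard. Organic phase analyzed by LC-MS on C18 with NH4OH-containing gradient.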

[3] = target: T3, Lysophosphatidylserine lipase ABHD12 (Mus musculus) (UniProt Q99LR1); assay: Inhibition of JJH350 binding to ABHD12 in mouse brain membrane proteome at 10 uM after 20 mins by CuAAC based fluorescence scanning assay relative to control; assay type: cell membranes; how it was run: as §1
T3 sequence (whole entry): T1 sequence (Q99LR1 whole entry)

[4] = target: T3, Lysophosphatidylserine lipase ABHD12 (Mus musculus); assay: Inhibition of JJH350 binding to ABHD12 in mouse brain membrane proteome at 2 uM after 20 mins by CuAAC based fluorescence scanning assay relative to control; assay type: cell membranes; how it was run: as §1
[5] = target: T1, Lysophosphatidylserine lipase ABHD12; assay: Inhibition of FP-Rh probe binding to ABHD12 in mouse brain membrane proteome incubated for 45 mins by CuAAC fluorescence dependent gel-based competitive ABPP assay; assay type: cell membranes
How it was run: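 Mouse brain membrane proteome (1 mg/mL) preincubated with inhibitor for 45 min at 37 °C. Labelled with FP-Rh (1 μM) or JJH350 (2 μM) for 45 min at 37 °C. JJH350 samples were clicked to Rh-N3 (25 μM) by CuAAC for 60 min at room temperature. Read by 10% SDS-PAGE and in-gel fluorescence scanning. Band intensity taken relative to control (100%), and IC50 from log(inhibitor) vs normalized response.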

[6] = target: T2, Lysophosphatidylserine lipase ABHD12 (Homo sapiens); assay: Time dependent inhibition of FP-Rh binding to ABHD12 (unknown origin) expressed in HEK293T cell membranes by gel-based ABPP assay
Mus musculus = assay: In vivo inhibition of JJH350 binding to ABHD12 in mouse at 30 mg/kg, ip treated for 4 hrs by CuAAC based fluorescence scanning assay; assay type: functional, organism-based
How it was run: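 Mice injected i.p. at 10 μL/g body weight with fresh suspension in EtOH/PEG40/DPBS 1:1:18. Anesthetized with isoflurane, killed by cervical dislocation, tissues harvested. Tissues dounce-homogenized in DPBS; membrane fraction from 16,000 x g spin. Labelled with JJH350, then CuAAC to rhodamine-azide, SDS-PAGE and fluorescence scanning.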

[7] = target: T2, Lysophosphatidylserine lipase ABHD12 (Homo sapiens); assay: Inhibition of ABHD12 in PMA-differentiated human THP1 cells assessed as increase in CCL3 production at 1 uM treated simultaneously with IFN-gamma/LPS for 24 hrs and measured 6 to 24 hrs after stimulation
How it was run: (§2)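 THP-1 cells grown in RPMI/10% FBS/0.05 mM 2-mercaptoethanol, plated 2.5×10^6 per well. Treated 24 h with 150 ng/mL PMA, washed, rested 24 h. Polarized to M1 with 20 ng/mL IFN-γ plus 10 pg/mL LPS for 24 h. Compound or DMSO (test 0.1–1 μM) present at every step. Media sampled 6 and 24 h after stimulation; cytokines by MSD V-Plex. Mean ± SEM, four biological experiments.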

[8] = target: T2, Lysophosphatidylserine lipase ABHD12 (Homo sapiens); assay: Inhibition of ABHD12 in PMA-differentiated human THP1 cells assessed as increase in CCL4 production at 1 uM treated simultaneously with IFN-gamma/LPS for 24 hrs and measured 6 to 24 hrs after stimulation; how it was run: as §2
[9] = target: T2, Lysophosphatidylserine lipase ABHD12 (Homo sapiens); assay: Inhibition of ABHD12 in PMA-differentiated human THP1 cells assessed as increase in TNF-alpha production at 1 uM treated simultaneously with IFN-gamma/LPS for 24 hrs and measured 6 to 24 hrs after stimulation; how it was run: as §2
[10] = target: T2, Lysophosphatidylserine lipase ABHD12 (Homo sapiens); assay: Inhibition of ABHD12 in PMA-differentiated human THP1 cells assessed as increase in IL-1beta production at 1 uM treated simultaneously with IFN-gamma/LPS for 24 hrs and measured 6 to 24 hrs after stimulation; how it was run: as §2

| SMILES | IC50 [1] [nM] | inhibition [3] [%] | inhibition [4] [%] | other results |
| --- | --- | --- | --- | --- |
| Cc1cnc(N2CCN(NC(=S)Nc3cccnc3)CC2)c(Cl)c1 | > 50000 | – | – | inhibition [2]: inactive |
| FC(F)(F)c1cnc(NCCCNC(=S)Nc2cccnc2)c(Cl)c1 | – | 0 | 0 | – |
| FC(F)(F)c1cccnc1N1CCC(NC(=S)Nc2cccnc2)CC1 | > 5000 | – | – | – |
| FC(F)(F)c1ccnc(N2CCC(NC(=S)Nc3cccnc3)CC2)c1 | 640 | – | – | – |
| Fc1ccc(Oc2ccnc(N3CCC(NC(=S)Nc4cccnc4)CC3)c2)cc1 | 1400 | – | – | – |
| FC(F)(F)Oc1ccc(Oc2ccnc(N3CCCC(NC(=S)Nc4cccnc4)C3)c2Cl)c(Cl)c1 (centres undefined) | 90000 | – | – | – |
| S=C(Nc1cccnc1)NC1CCN(c2cc(Oc3ccccc3)ccn2)CC1 | 1900 | – | – | – |
| S=C(Nc1cccnc1)NC1CCN(c2cc(OC3CCCCC3)ccn2)CC1 | 3400 | – | – | – |
| FC(F)(F)c1cnc(N2CCC(NC(=S)Nc3cccnc3)C2)c(Cl)c1 (centres undefined) | – | 12 | 1 | – |
| FC(F)(F)c1cnc(NCCCCCCNC(=S)Nc2cccnc2)c(Cl)c1 | – | 70 | 22 | – |
| S=C(Nc1cccnc1)NC1CCN(c2cc(OCc3ccccc3)ccn2)CC1 | 2800 | – | – | – |
| FC(F)(F)Oc1ccccc1Oc1ccnc(N2CCC(NC(=S)Nc3cccnc3)CC2)c1Cl | 96 | – | – | – |
| COc1ccc(N2CCN(C(=O)ON3C(=O)C4CN(Cc5ccc(Oc6ccccc6)cc5)CCN4C3=O)CC2)cc1 (centres undefined) | – | – | – | IC50 [5]: > 10000 nM |
| FC(F)(F)c1cnc(N2CCC(NC(=S)Nc3cccnc3)CC2)c(Cl)c1 | 1100 | 96 | 89 | TDI [6]: inactive |
| FC(F)(F)c1cnc(N2CCCC(NC(=S)Nc3cccnc3)C2)c(Cl)c1 (centres undefined) | – | 4 | 0 | – |
| FC(F)(F)Oc1ccc(Oc2ccnc(N3CCC(NC(=S)Nc4cccnc4)CC3)c2Cl)cc1Cl | 33 | – | – | – |
| Cc1cnc(N2CCC(NC(=S)Nc3cccnc3)CC2)c(Cl)c1 | 3100 | – | – | – |
| FC(F)(F)c1cnc(NCCCCCNC(=S)Nc2cccnc2)c(Cl)c1 | – | 90 | 54 | – |
| FC(F)(F)c1ccc(N2CCC(NC(=S)Nc3cccnc3)CC2)nc1 | 1900 | – | – | – |
| Cc1c(Oc2ccc(OC(F)(F)F)cc2)ccnc1N1CCC(NC(=S)Nc2cccnc2)CC1 | 26 | – | – | – |
| FC(F)(F)Oc1ccc(Oc2ccnc(N3CCC(NC(=S)Nc4cccnc4)CC3)c2)cc1 | 410 | – | – | – |
| COc1ccnc(N2CCC(NC(=S)Nc3cccnc3)CC2)c1 | > 5000 | – | – | – |
| FC(F)(F)Oc1ccc(Oc2ccnc(N3CCC(NC(=S)Nc4cccnc4)CC3)c2Cl)cc1 | 25 | – | – | – |

| SMILES | IC50 [1] [nM] | inhibition [3] [%] | inhibition [4] [%] | other results |
| --- | --- | --- | --- | --- |
| S=C(Nc1cccnc1)NC1CCN(c2cc(OCC3CC3)ccn2)CC1 | 4700 | – | – | – |
| FC(F)(F)c1cnc(N2CCC(NC(=S)Nc3ccccc3)CC2)c(Cl)c1 | – | 96 | 66 | – |
| FC(F)(F)c1cccc(N2CCC(NC(=S)Nc3cccnc3)CC2)n1 | 630 | – | – | – |
| N#Cc1c(Oc2ccc(OC(F)(F)F)cc2)ccnc1N1CCC(NC(=S)Nc2cccnc2)CC1 | 180 | – | – | – |
| FC(F)(F)c1cnc(N2C3CCC2CC(NC(=S)Nc2cccnc2)C3)c(Cl)c1 (centres undefined) | – | 63 | 19 | – |
| COc1ccc(NC(=S)NC2CCN(c3ncc(C(F)(F)F)cc3Cl)CC2)cn1 | – | 1 | 0 | – |
| FC(F)(F)c1cc(Cl)nc(N2CCC(NC(=S)Nc3cccnc3)CC2)c1 | 540 | – | – | – |
| CN(C(=S)Nc1cccnc1)C1CCN(c2ncc(C(F)(F)F)cc2Cl)CC1 | – | 61 | 31 | – |
| FC(F)(F)Oc1ccc(Oc2ccnc(N3CCC(NC(=S)Nc4cccnc4)CC3)c2C(F)(F)F)cc1 | 2800 | – | – | – |
| FC(F)(F)c1cnc(N2CCC(NC(=S)Nc3cnc4ccccc4c3)CC2)c(Cl)c1 | – | 2 | 0 | – |
| FC(F)(F)Oc1ccc(Oc2ccnc(N3CCC[C@@H](NC(=S)Nc4cccnc4)C3)c2Cl)c(Cl)c1 | 100000 | – | – | – |
| FC(F)(F)c1cnc(N2CCC(NC(=S)N3CCCc4ccccc43)CC2)c(Cl)c1 | – | 0 | 0 | – |
| FC(F)(F)Oc1cccc(Oc2ccnc(N3CCC(NC(=S)Nc4cccnc4)CC3)c2Cl)c1 | 89 | – | – | – |
| FC(F)(F)c1cc(N2CCC(NC(=S)Nc3cccnc3)CC2)ncc1Cl | 1400 | – | – | – |
| O=C(Nc1cccnc1)NC1CCN(c2ncc(C(F)(F)F)cc2Cl)CC1 | – | 29 | 1 | – |
| S=C(Nc1cccnc1)NC1CCN(c2ncccc2Cl)CC1 | > 5000 | – | – | – |
| COc1ccc(N2CCN(C(=O)ON3C(=O)C4CN(C(=O)c5ccc(Oc6ccccc6)cc5)CCN4C3=O)CC2)cc1 (centres undefined) | – | – | – | inhibition (Mus musculus): Active; IC50 [5]: 320 nM |
| S=C(Nc1cccnc1)NC1CCN(c2cc(Cl)ccn2)CC1 | 2100 | – | – | – |
| FC(F)(F)c1ccnc(N2CCC(NC(=S)Nc3cccnc3)CC2)c1Cl | 300 | – | – | – |
| FC(F)(F)c1cnc(NCCCCNC(=S)Nc2cccnc2)c(Cl)c1 | – | 35 | 12 | – |
| FC(F)(F)Oc1ccc(Oc2ccnc(N3CCC[C@H](NC(=S)Nc4cccnc4)C3)c2Cl)c(Cl)c1 | > 100000 | – | – | inhibition [7]: inactive; inhibition [8]: inactive; inhibition [9]: inactive; inhibition [10]: inactive |
| FC(F)(F)c1cnc(N2CCCC(NC(=S)Nc3cccnc3)CC2)c(Cl)c1 (centres undefined) | – | 59 | 9 | – |
| COc1ccc(Oc2ccnc(N3CCC(NC(=S)Nc4cccnc4)CC3)c2)cc1 | 2900 | – | – | – |

From ChEMBL document CHEMBL4400528, “Discovery and Optimization of Selective and in Vivo Active Inhibitors of the Lysophosphatidylserine Lipase α/β-Hydrolase Domain-Containing 12 (ABHD12)” (J Med Chem, 2019)
